How the values were obtained:
Pontederia vaginalis = assay: Post-emergence herbicidal activity against three-leaf stage Monochoria vaginalis under green-house condition by water injection treatment method; type: functional
Procedure, shortened: (§1)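 Greenhouse paddy test. Seed was sown on saturated Metro Mix, covered with about 0.5 cm mix and held 48 h dark at 30 °C, 95% RH; about 15 d from seed soaking to treatment. Treatment solution was injected into the water. Rates were set per pot surface area, with serial rates made by halving the volume delivered. Held at 16 h day length, 29 °C.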

Cyperus difformis = assay: Post-emergence herbicidal activity against three-leaf stage Cyperus difformis under green-house condition by water injection treatment method; type: functional; procedure, shortened: as §1
[1] = tested on: Schoenoplectiella juncoides; assay: Post-emergence herbicidal activity against three-leaf stage Schoenoplectiella juncoides under green-house condition by water injection treatment method; type: functional; procedure, shortened: as §1
Echinochloa crus-galli [2] = assay: Post-emergence herbicidal activity against three-leaf stage Echinochloa crus-galli (barnyard grass) under green-house condition by water injection treatment method; type: functional; procedure, shortened: as §1
Oryza sativa [3] = assay: Phytotoxicity against three-leaf stage Oryza sativa (rice) under green-house condition by water injection treatment method; type: organism-based; procedure, shortened: as §1
Ipomoea hederacea = assay: Post-emergence herbicidal activity against Ipomoea hederacea (ivy-leaved morning glory) compound treated as foliar application measured after 2 weeks; type: functional
Procedure, shortened: (§2)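 Greenhouse post-emergence foliar screen in 64 cm² pots. Seed treatments were used on some species to aid germination. Plants were grown 7–21 days at 23–29 °C day/22–28 °C night under a 15 h photoperiod. Sprayed at 2–12 cm height and the 1–4 true leaf stage.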

Veronica hederifolia = assay: Post-emergence herbicidal activity against Veronica hederifolia compound treated as foliar application measured after 2 weeks; type: functional; procedure, shortened: as §2
Abutilon theophrasti = assay: Post-emergence herbicidal activity against Abutilon theophrasti (velvetleaf) compound treated as foliar application measured after 2 weeks; type: functional; procedure, shortened: as §2
Amaranthus retroflexus = assay: Post-emergence herbicidal activity against Amaranthus retroflexus compound treated as foliar application measured after 2 weeks; type: functional; procedure, shortened: as §2
Ipomoea = assay: Post-emergence herbicidal activity against Ipomoea spp. compound treated as foliar application measured after 2 weeks; type: functional; procedure, shortened: as §2
Helianthus = assay: Post-emergence herbicidal activity against Helianthus spp. compound treated as foliar application measured after 2 weeks; type: functional; procedure, shortened: as §2
Chenopodium album = assay: Post-emergence herbicidal activity against Chenopodium album compound treated as foliar application measured after 2 weeks; type: functional; procedure, shortened: as §2
Datura stramonium = assay: Post-emergence herbicidal activity against Datura stramonium compound treated as foliar application measured after 2 weeks; type: functional; procedure, shortened: as §2
Xanthium strumarium = assay: Post-emergence herbicidal activity against Xanthium strumarium (cocklebur) compound treated as foliar application measured after 2 weeks; type: functional; procedure, shortened: as §2
[4] = Inhibition of acetolactatae synthase; conditions: read-out: I50
Procedure, shortened: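 Barley ALS: etiolated shoots of 5–6 d old Hector Spring barley homogenized at 0–4 °C in 20 mM HEPES pH 7.2, 1 mM EDTA, 5 mM DTT, then 33% (NH4)2SO4 cut. Reaction: 20 mM HEPES pH 7.2, 5 mM MgCl2, 0.25 mM TPP, FAD, 22.5 mM pyruvate, 0.7% DMSO final, 37 °C, 30 min. Acid decarboxylation to acetoin, then creatine/1-naphthol colour read at 530 nm. Reported as I50 (nM).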

Avena fatua = assay: Post-emergence herbicidal activity against Avena fatua compound treated as foliar application measured after 2 weeks; type: functional; procedure, shortened: as §2
Oryza sativa [5] = assay: Phytotoxicity against Oryza sativa (rice); type: organism-based; conditions: in vivo
Digitaria sanguinalis = assay: Post-emergence herbicidal activity against Digitaria sanguinalis (hairy crabgrass) compound treated as foliar application measured after 2 weeks; type: functional; procedure, shortened: as §2
Sorghum halepense = assay: Post-emergence herbicidal activity against Sorghum halepense (Johnson grass) compound treated as foliar application measured after 2 weeks; type: functional; procedure, shortened: as §2
Setaria faberi = assay: Post-emergence herbicidal activity against Setaria faberi (Giant Foxtail) compound treated as foliar application measured after 2 weeks; type: functional; procedure, shortened: as §2
Echinochloa crus-galli [6] = assay: Post-emergence herbicidal activity against Echinochloa crus-galli (barnyard grass) compound treated as foliar application measured after 2 weeks; type: functional; procedure, shortened: as §2
Alopecurus = assay: Post-emergence herbicidal activity against Alopecurus spp. compound treated as foliar application measured after 2 weeks; type: functional; procedure, shortened: as §2
Fallopia convolvulus = assay: Post-emergence herbicidal activity against Fallopia convolvulus compound treated as foliar application measured after 2 weeks; type: functional; procedure, shortened: as §2
Stellaria media = assay: Post-emergence herbicidal activity against Stellaria media compound treated as foliar application measured after 2 weeks; type: functional; procedure, shortened: as §2

Row | SMILES | IC50 [4] [nM] | GR80 (Ipomoea hederacea) [ppm] | GR80 (Veronica hederifolia) [ppm] | GR80 (Abutilon theophrasti) [ppm] | GR80 (Amaranthus retroflexus) [ppm] | GR80 (Ipomoea) [ppm] | GR80 (Helianthus) [ppm] | GR80 (Chenopodium album) [ppm] | GR80 (Datura stramonium) [ppm] | GR80 (Xanthium strumarium) [ppm] | GR80 (Avena fatua) [ppm] | GR20 (Oryza sativa [5]) [ppm] | GR80 (Digitaria sanguinalis) [ppm] | GR80 (Sorghum halepense) [ppm] | GR80 (Setaria faberi) [ppm] | GR80 (Echinochloa crus-galli [6]) [ppm] | GR80 (Alopecurus) [ppm] | GR80 (Fallopia convolvulus) [ppm] | GR80 (Stellaria media) [ppm] | other results
1 | COc1cnc(OC)n2nc(NS(=O)(=O)c3c(OCC(F)(F)F)cccc3C(F)(F)F)nc12 |  |  |  |  |  |  |  |  |  |  |  |  |  |  |  |  |  |  |  | GR80 (Pontederia vaginalis): 5 gAi/ha; GR80 (Cyperus difformis): 36 gAi/ha; GR80 [1]: 21 gAi/ha; GR80 (Echinochloa crus-galli [2]): 19 gAi/ha; GR20 (Oryza sativa [3]): 51 gAi/ha
2 | COc1nccc2nc(NS(=O)(=O)c3c(Cl)cccc3Cl)nn12 | 1040 | 475 | 475 | 475 | 475 | 475 | 475 | 475 | 475 | 475 | 500 | 500 | 500 | 500 | 500 | 500 | 500 | 475 | 475 | 
3 | COc1nc(F)cc2nc(NS(=O)(=O)c3c(Cl)cccc3Cl)nn12 | 27 | 62 | 62 | 62 | 62 | 62 | 62 | 62 | 62 | 62 | 8 | 8 | 8 | 8 | 8 | 8 | 8 | 62 | 62 | 
4 | COc1cc2nc(NS(=O)(=O)c3c(Cl)cccc3Cl)nn2c(OC)n1 | 195 | >1000 | >1000 | >1000 | >1000 | >1000 | >1000 | >1000 | >1000 | >1000 | >1000 | > 1000 | >1000 | >1000 | >1000 | >1000 | >1000 | >1000 | >1000 | 
5 | COc1ccccc1S(=O)(=O)Nc1nc2c(OC)cnc(OC)n2n1 |  | 1 | 1 | 1 | 1 | 1 | 1 | 1 | 1 | 1 | 1 | < 1 | 1 | 1 | 1 | 2 | 1 | 1 | 1 | 
6 | CCOc1cccc(C(F)(F)F)c1S(=O)(=O)Nc1nc2c(OC)cnc(OC)n2n1 |  | 2 | 2 | 2 | 2 | 2 | 2 | 2 | 2 | 2 | 191 | 250 | 191 | 191 | 191 | 4 | 191 | 2 | 2 | GR80 (Pontederia vaginalis): 1 gAi/ha; GR80 [1]: 3 gAi/ha; GR80 (Echinochloa crus-galli [2]): 1 gAi/ha; GR20 (Oryza sativa [3]): 1 gAi/ha

Further compounds by falling IC50 [4], results first:

Row | IC50 [4] [nM] | SMILES | GR80 (Ipomoea hederacea) [ppm] | GR80 (Veronica hederifolia) [ppm] | GR80 (Abutilon theophrasti) [ppm] | GR80 (Amaranthus retroflexus) [ppm] | GR80 (Ipomoea) [ppm] | GR80 (Helianthus) [ppm] | GR80 (Chenopodium album) [ppm] | GR80 (Datura stramonium) [ppm] | GR80 (Xanthium strumarium) [ppm] | GR80 (Avena fatua) [ppm] | GR20 (Oryza sativa [5]) [ppm] | GR80 (Digitaria sanguinalis) [ppm] | GR80 (Sorghum halepense) [ppm] | GR80 (Setaria faberi) [ppm] | GR80 (Echinochloa crus-galli [6]) [ppm] | GR80 (Alopecurus) [ppm] | GR80 (Fallopia convolvulus) [ppm] | GR80 (Stellaria media) [ppm] | other results
7 | 12 | COc1ncc(F)c2nc(NS(=O)(=O)c3c(Cl)cccc3Cl)nn12 | 19 | 19 | 19 | 19 | 19 | 19 | 19 | 19 | 19 | >125 | > 125 | >125 | >125 | >125 | >125 | >125 | 19 | 19 | 
8 | 7 | COc1ncc(C)c2nc(NS(=O)(=O)c3c(Cl)cccc3Cl)nn12 | <15 | <15 | <15 | <15 | <15 | <15 | <15 | <15 | <15 | 250 | 250 | 250 | 250 | 250 | 250 | 250 | <15 | <15 | 
9 | 2 | CCOc1cnc(OC)n2nc(NS(=O)(=O)c3c(Cl)cccc3Cl)nc12 | 216 | 216 | 216 | 216 | 216 | 216 | 216 | 216 | 216 | 250 | 250 | 250 | 250 | 250 | 250 | 250 | 216 | 216 | 
10 | 0.6 | COc1cnc(OC)n2nc(NS(=O)(=O)c3c(Cl)cccc3Cl)nc12 | 2 | 2 | 2 | 2 | 2 | 2 | 2 | 2 | 2 | 8 | 8 | 8 | 8 | 8 | 4 | 8 | 2 | 2 | 
11 | 0.6 | COc1ncc(Cl)c2nc(NS(=O)(=O)c3c(Cl)cccc3Cl)nn12 | 1 | 1 | 1 | 1 | 1 | 1 | 1 | 1 | 1 | 4 | 4 | 4 | 4 | 4 | 4 | 4 | 1 | 1 | 

— ChEMBL document CHEMBL3046654, “Penoxsulam--structure-activity relationships of triazolopyrimidine sulfonamides” (Bioorg Med Chem, 2009)
